Compound activity (PubChem)
Cneo AK release: Cryptococcus neoformans lysis via adenylate kinase release | C. neoformans lysis, adenylate kinase release luminescence, 4 h; normalised: neutral wells 0, clomiphene wells 100 | lysis activity, % at 15 µM | hit rate 0.2% among 360,000;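 active = mean lysis activity across replicates of at least 80%, whatever share of replicates individually reach that level; inactive = mean lysis activity below 80%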
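Schedule: static 4 h at 37 °C with compound, 1 h detection; system: C. neoformans cells; benchmarks: Clomiphene as positive control; buffer or medium: fresh YPD medium; measure: luminescence rise reflecting yeast cell lysis; measured by: luminescent adenylate kinase detection reagent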
PglD inh: PglD (C. jejuni) enzyme inhibition. purified PglD enzyme, DTNB colorimetric CoA detection. inhibition, % at 12.5 µM. hit rate 0.098% among 360,000; in the data active = inhibition above about 16%, passing the limit was not always enough
Ecoli rRNA inh: inhibits bacterial ribosomal RNA function over humanized ribosomes; GFP signal change (wild-type ribosome), % (no concentration beside the values); E. coli WT GFP vs humanized-ribosome RFP mutants, fluorescence, 24 h; hits give low values; DMSO median 0, no signal -100; hit rate 1.6% among 350,000; AID 720706;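 active = significant combined selectivity score with lowered wild-type GFP, culture density cut under 30%, mutant RFP and density less affected; inactive = any of these conditions unmet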
RAD52 anneal inh: blocks human RAD52 DNA annealing. P43351. recombinant RAD52 DNA annealing, FRET fluorescence. inhibition, % at 18.7 µM. hit rate 0.46% among 360,000;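 active = every replicate showing at least 50% inhibition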
Target sequence (P43351 whole entry, looked up): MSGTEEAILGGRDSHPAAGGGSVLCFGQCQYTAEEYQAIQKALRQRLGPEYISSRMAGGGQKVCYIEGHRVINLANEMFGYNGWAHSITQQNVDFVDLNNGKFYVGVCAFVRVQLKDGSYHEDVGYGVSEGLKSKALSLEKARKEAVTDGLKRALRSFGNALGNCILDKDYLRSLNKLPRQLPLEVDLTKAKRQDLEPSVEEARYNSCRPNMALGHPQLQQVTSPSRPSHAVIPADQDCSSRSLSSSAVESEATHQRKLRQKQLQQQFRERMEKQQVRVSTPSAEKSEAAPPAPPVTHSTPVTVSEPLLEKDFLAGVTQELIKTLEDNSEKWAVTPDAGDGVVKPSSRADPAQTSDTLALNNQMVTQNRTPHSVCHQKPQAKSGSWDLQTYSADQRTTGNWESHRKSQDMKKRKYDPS
RAD54 branch: RAD54 (human) branch migration inhibition; RAD54 Holliday junction branch migration, FAM/BHQ fluorescence; Q92698; inhibition, % at 10.4 µM; hit rate 0.14% among 360,000;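 active = mean normalized replicate activity at least 40 and at least half of replicates scoring 40 or more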;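 note: 0% = median of neutral control wells and 100% = median of positive control wells; inhibitors cause a drop in the FAM fluorescence signal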
* = called active by the depositor; x = no result given; ! = not confirmed by another sample. Hits are enriched below; roughly 1.9% of the tested compounds scored in any of these assays.

SMILES	Cneo AK release	PglD inh	Ecoli rRNA inh	RAD52 anneal inh	RAD54 branch
O=C(c1ccc(N2CCCC2)c([N+](=O)[O-])c1)N1CCc2ccccc2C1	x	x	-23	-11	x
COc1ccc(CN(C)C[C@H]2OCCCC[C@@H](C)Oc3ccc(NS(=O)(=O)c4ccc(Cl)cc4)cc3C(=O)N([C@@H](C)CO)C[C@H]2C)cc1	-3	0	-20	55*	-7
COC(=O)[C@]1(C)N[C@H](CN(C)S(=O)(=O)c2ccc(OC(F)(F)F)cc2)[C@@H]2C(=O)N(Cc3ccccc3)C(=O)[C@@H]21	4	5	-21*	-3	-11
CC(=O)N1CCSc2ccc(S(=O)(=O)Nc3cccc(C)c3)cc21	-4	-6	-23*	1	-2
C[C@H]1CN([C@@H](C)CO)C(=O)c2cc(NC(=O)CCN3CCOCC3)ccc2O[C@@H]1CN(C)Cc1ccc(C(=O)O)cc1	103*	-1	3	4	2
C[C@@H]1CN([C@H](C)CO)C(=O)Cc2cc(NC(=O)NC3CCCCC3)ccc2O[C@@H]1CN(C)Cc1ccccc1	92*	3	2	-5	2
O=C(Nc1ccc(OC(F)(F)F)cc1)N1CCN(c2ccnc3cc(Cl)ccc23)CC1	x	x	-29*	-18	x
C[C@H](CO)N1C[C@H](C)[C@@H](CN(C)C(=O)Nc2ccc3c(c2)OCO3)Oc2ccc(NS(=O)(=O)c3cccs3)cc2C1=O	100*	-1	-1	8	1
CN1/C(=C/C(=O)c2cccs2)Sc2ccccc21	0	0	x	x	56*
COc1ccc2c3c([nH]c2c1)[C@H](CO)N(C(=O)c1ccccc1)CC31CN(Cc2cccnc2)C1	x	x	1	4	x
CC(/C=N/NC(=O)c1cc(-c2ccc(C)s2)[nH]n1)=C\c1ccccc1	x	x	-2	-6	x
COc1ccc(C(=O)O)cc1S(=O)(=O)Nc1cc(C(F)(F)F)ccc1N1CCCCC1	14	5	-25*	3	8
CCCC[C@@H]1CNC(=S)N1CCc1cccc(F)c1	16	4	-6	-18	4
CC(Cc1ccccc1)NC(=S)CN1CCCC1=S (configuration not stated)	x	x	-21*	-13	x
COc1cccc([C@@H]2CC=C(C(=O)O)[C@H](c3cccc(Cl)c3)N2S(=O)(=O)c2ccc(C)cc2)c1	-5	1	-32*	-19	11
NC(=O)CSc1nc2cc([N+](=O)[O-])ccc2n1-c1cccc(C(F)(F)F)c1	-6	3	-22*	-40	-3
C[C@H]1CCCCO[C@@H](CN(C)CC2CCCCC2)[C@@H](C)CN([C@@H](C)CO)C(=O)c2cc(NS(C)(=O)=O)ccc2O1	41	0	-1	4	8
COc1ccc(S(=O)(=O)Nc2ccc3c(c2)C(=O)N([C@H](C)CO)C[C@@H](C)[C@@H](CN(C)C(=O)Nc2ccccc2)O3)cc1	83*	3	0	-7	7
CCCC#Cc1ccc2c(c1)O[C@H](CN(C)C)[C@H](C)CN([C@H](C)CO)S2(=O)=O	2	-1	0	1	3
O=S(=O)(c1ccc(F)cc1)N1CCCCN2[C@@H](CO)[C@H](c3ccc(C#CC4CCCC4)cc3)[C@@H]2C1	2	1	x	38	2
CCCC(=O)Nc1ccc2c(c1)C(=O)N(C)[C@H]1CC[C@@H](CC(=O)N3CCc4ccccc4C3)O[C@H]1CO2	-2	-2	-2	x	-13
C[C@@H]1CN([C@H](C)CO)S(=O)(=O)c2ccc(-c3cccnc3)cc2O[C@H]1CN(C)C(=O)C1CCCCC1	0	2	-7	3	-2
CNC(=O)C[C@H]1CC[C@H]2[C@H](COc3ccc(NC(=O)Nc4ccc(C)cc4)cc3C(=O)N2C)O1	9	-1	2	5	-4
COCC(=O)N1CC2(CN(C(=O)NC(C)C)C2)c2c(n(C)c3cc(OC)ccc23)[C@H]1CO	x	x	3	x	x
O=C(Nc1nc2ccccc2s1)c1cc(-c2ccccc2)nn1-c1ccccc1	-6	7	19	-22	7
SMILES	Cneo AK release	PglD inh	Ecoli rRNA inh	RAD52 anneal inh	RAD54 branch
O=C(c1ccc(F)cc1)N1C[C@@H]2N[C@H](C1)C2c1ccc(-c2ccccc2F)cc1 (some centres not stated)	x	x	-60	x	x
CNC[C@@H]1Oc2c(NS(=O)(=O)c3cccs3)cccc2C(=O)N([C@@H](C)CO)C[C@H]1C	86*	-27	4	6	1
COc1ccc(NC(=O)Nc2ccc3c(c2)C(=O)N([C@@H](C)CO)C[C@H](C)[C@@H](CN(C)Cc2ccccc2)OCCCC[C@@H](C)O3)cc1	5	-1	1	56*	1
COc1ccc(CN(C)C[C@H]2Oc3ccc(NC(=O)Nc4ccccc4)cc3C(=O)N([C@H](C)CO)C[C@H]2C)cc1	-2	16	1	26	-3
CO[C@H]1CN(C)C(=O)c2cc(NC(C)=O)ccc2OC[C@@H](C)N(CC2CC2)C[C@@H]1C	4	-1	1	-2	4
O=C(Nc1cccc(Cl)c1)N1[C@@H]2CNC[C@H]1C2c1ccc(/C=C/c2ccccc2)cc1 (some centres not stated)	x	x	-58	60*!	x
Oc1cccc(NC(=S)N=Nc2c(O)[nH]c3ccc(Br)cc23)c1	-5	0	-37*	7	8
COc1ccc(-c2ccc3c(c2)C2CC3CCN2C(=O)C(C)(C)C)cc1 (configuration not stated)	-2	x	-30*	-9	0
C[C@@H]1CCCCO[C@@H](CN(C)C(=O)Nc2cccc3ccccc23)[C@@H](C)CN([C@H](C)CO)C(=O)c2cc(NS(=O)(=O)c3ccccc3)ccc2O1	95*	1	4	4	-6
CC(=N\Nc1ccc(Cl)cc1)/C(=N/O)C(=O)Nc1ccccc1	-13	14	x	x	3
C[C@@H]1CN([C@@H](C)CO)S(=O)(=O)c2ccc(-c3ccc(F)cc3)cc2O[C@@H]1CN(C)C(=O)Nc1ccccc1F	62	-3	0	-16	2
Cn1cccc1/C=N/NC(=O)c1sc2cc(Cl)ccc2c1Cl	x	x	-21	-13	x
COc1ccc(/C=C/C(=O)NCCCNC(=O)/C=C/c2ccc(OC)c(OC)c2)cc1OC	-1	3	-11	-12	-5
C[C@@H]1CN([C@@H](C)CO)C(=O)c2cc(NS(=O)(=O)c3cn(C)cn3)ccc2O[C@@H](C)CCCCO[C@H]1CN(C)Cc1ccc(C(=O)O)cc1	x	x	5	3	x
COc1ccc(C)cc1Nc1nc(N)c2cc(OC)c(OC)cc2n1	-6	-2	x	x	51*
O=C(COc1ccc(C(=O)NCc2cccnc2)cc1)Nc1cccc(C(F)(F)F)c1	1	2	-23*	2	-4
Cc1cc(C(=O)Nc2ccc3c(c2)C(=O)N(C)[C@@H]2CC[C@@H](CC(=O)N[C@@H](C)c4ccccc4)O[C@@H]2CO3)no1	83*	2	0	-16	-2
O=C(NC(=S)NNC(=O)c1ccccc1F)c1cccnc1	0	-1	-19*	-25	-5
CN(C)CC/C=C1/c2cc(F)ccc2Sc2ccc(Cl)cc21	-4	-6	-50*	47	21
